Reference: ChEMBL document CHEMBL4041529, “Structure-Guided Design of EED Binders Allosterically Inhibiting the Epigenetic Polycomb Repressive Complex 2 (PRC2) Methyltransferase” (J Med Chem, 2017)

Tests used:
Polycomb protein EED [1] = molecular target: T1, Polycomb protein EED (Homo sapiens, UniProt O75530); test: Inhibition of human PRC2-EED (76 to 441 residues) expressed in Escherichia coli BL21 (DE3) using histone H3[21 to 44, K27MeO] as substrate and SAM as co-factor measured after 2 hrs by LC-MS/MS method
T1 sequence (O75530 whole entry, the tested form may be a part): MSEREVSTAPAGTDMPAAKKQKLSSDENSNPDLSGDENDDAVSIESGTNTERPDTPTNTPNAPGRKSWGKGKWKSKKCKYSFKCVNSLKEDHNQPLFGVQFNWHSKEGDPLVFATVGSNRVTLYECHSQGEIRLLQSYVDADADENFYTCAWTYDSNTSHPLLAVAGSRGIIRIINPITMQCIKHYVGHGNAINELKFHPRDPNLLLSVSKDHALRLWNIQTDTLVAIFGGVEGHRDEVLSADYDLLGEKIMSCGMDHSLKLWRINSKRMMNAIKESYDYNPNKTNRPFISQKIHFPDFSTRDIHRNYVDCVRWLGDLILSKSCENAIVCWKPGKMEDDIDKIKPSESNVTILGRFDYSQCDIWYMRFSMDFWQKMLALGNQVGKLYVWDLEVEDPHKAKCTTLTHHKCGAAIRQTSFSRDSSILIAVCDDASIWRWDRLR

Polycomb protein EED [2] = molecular target: T1, Polycomb protein EED; test: Inhibition of EED in human G401 cells assessed as reduction in H3K27 methylation measured after 48 hrs by ELISA method; assay type: cell-based
Procedure, shortened: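 G-401 rhabdoid cells at 37 °C, 5% CO2 were seeded, grown 24 h, then given serial dilutions for 48 h against a matched DMSO control. Cells were PBS-washed, lysed in 0.4 N HCl for 30 min at 4 °C and neutralized. Lysate was coated overnight at 4 °C, blocked with TBST/5% BSA, then probed with antibody and ECL. H3K27Me3 was normalized to H3, and IC50 came from a dose-response fit.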

[3] = Dissociation constant, pKa of the compound by electrophoresis/potentiometric method; assay type: physicochemical
Pfeiffer = test: Antiproliferative activity against human Pfeiffer cells harboring EZH2 mutant measured after 6 days by CellTiter-Glo assay; assay type: functional, cell-based; conditions: for EC50: 144 h
Procedure, shortened: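 Exponentially growing Pfeiffer B-lymphocyte cells were exposed to compound for 6 days. Growth was read by CellTiter-Glo luminescence. Percent inhibition was taken versus a DMSO control, and IC50 was obtained by curve fitting.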

Polycomb protein EED [4] = molecular target: T1, Polycomb protein EED; test: Binding affinity to human methionine-13Cepsilon-methyl labeled PRC2-EED (76 to 441 residues) expressed in Escherichia coli BL21 (DE3) by 2D NMR method
Procedure, shortened: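 2D [13C,1H]-HSQC at 600 MHz, 296 K, on 40 μM selectively methionine-13Cε-methyl-labeled EED76–441 in 25 mM d-Tris pH 8, 150 mM NaCl, 2 mM d-DTT, 10% D2O. The protein was titrated with increasing ligand, and KD was derived from the chemical shift perturbations.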

SMILES | IC50 (Polycomb protein EED [1]) [µM] | IC50 (Polycomb protein EED [2]) [µM] | pKa [3] | other results
Nc1ncc2n1CC(Cc1cccc3occc13)CC2 (centres undefined) | 2.7 | 12.4 |  | 
N=C(N)N1CCCC(Cc2cccc3occc23)C1 (centres undefined) | 2.1 | 2.5 | > 11 | 
c1ccc(CC2CCCNC2)cc1 (centres undefined) | > 500 |  |  | 
COc1ccc(F)c(CC2CCc3c(C(C)C)nc(N)n3C2)c1 (centres undefined) | 1.3 | 2.9 |  | EC50 (Pfeiffer): 4.4 µM
N=C(N)N1CCCC(Cc2cccc3ccoc23)C1 (centres undefined) | 2.8 | 2.5 |  | 
N=C(N)N1CCCC(Cc2cccc3c2OCO3)C1 (centres undefined) | 3.9 | 1.6 | > 11 | 
COc1ccc(CC2CCCNC2)cc1 (centres undefined) | > 500 |  |  | 
NC(=O)N1CCCC(Cc2cccc3ccoc23)C1 (centres undefined) | 174 |  |  | 
c1cc(CC2CCCNC2)c2ccoc2c1 (centres undefined) | 40 |  | 9.8 | 
COc1cccc(CC2CCCN(C(=N)N)C2)c1 (centres undefined) | 43 |  | > 11 | 
c1cc(CC2CCCNC2)c2c(c1)OCO2 (centres undefined) | 35 |  |  | 
COc1cccc(CC2CCCNC2)c1 (centres undefined) | 95 |  | 9.9 | Kd (Polycomb protein EED [4]): 32 µM
c1cc(CC2CCCNC2)c2occc2c1 (centres undefined) | 95 |  |  | 
COc1cc(CC2CCCNC2)ccc1F (centres undefined) | 119 |  |  | 
CC(C)c1nc(N)n2c1CCC(Cc1ccccc1F)C2 (centres undefined) | 7.9 |  |  | 
CC(C)c1nc(N)n2c1CCC(Cc1cccc3c1OCO3)C2 (centres undefined) | 0.43 | 2 |  | Activity (Pfeiffer): Dose-dependent effect; EC50 (Pfeiffer): 3.4 µM
Nc1ncc2n1CC(Cc1cccc3c1OCO3)CC2 (centres undefined) | 1.3 | 1 | 9.2 | 
